Experimental data as given in ChEMBL document CHEMBL3351794, “Synthesis and biological evaluation of pentacyclic strychnos alkaloids as selective modulators of the ABCC10 (MRP7) efflux pump” (J Med Chem, 2014).
Active and inactive are the calls of the source. No cut-off for these calls is given here.

Legend:
[1] = biological target: P-gp (ABCB1) ATPase activity (Homo sapiens, UniProt P08183); test: Inhibition of P-gp (unknown origin) assessed as reduction in ATPase activity at 2.08 to 6.25 uM incubated over 20 mins by inorganic phosphate release assay
Summary of the method: (§1)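 P-gp ATPase assay run in the same way as the ABCC10 assay. Membrane protein (5−10 μg) was preincubated 5 min at 37 °C with test agent, buffer (Tris-HCl pH 7.5, KCl, azide, EGTA, ouabain, DTT) and MgCl2. The reaction was started with 5 mM ATP, run 20 min at 37 °C and quenched with SDS. Pi was measured colorimetrically.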

[2] = biological target: T1, ATP-binding cassette sub-family C member 10 (Homo sapiens) (UniProt Q5T3U5); test: Inhibition of ABCC10 (unknown origin) assessed as reduction in BeFx-sensitive ATPase activity at 2.08 to 50 uM incubated over 20 mins by inorganic phosphate release assay
T1 sequence (whole entry): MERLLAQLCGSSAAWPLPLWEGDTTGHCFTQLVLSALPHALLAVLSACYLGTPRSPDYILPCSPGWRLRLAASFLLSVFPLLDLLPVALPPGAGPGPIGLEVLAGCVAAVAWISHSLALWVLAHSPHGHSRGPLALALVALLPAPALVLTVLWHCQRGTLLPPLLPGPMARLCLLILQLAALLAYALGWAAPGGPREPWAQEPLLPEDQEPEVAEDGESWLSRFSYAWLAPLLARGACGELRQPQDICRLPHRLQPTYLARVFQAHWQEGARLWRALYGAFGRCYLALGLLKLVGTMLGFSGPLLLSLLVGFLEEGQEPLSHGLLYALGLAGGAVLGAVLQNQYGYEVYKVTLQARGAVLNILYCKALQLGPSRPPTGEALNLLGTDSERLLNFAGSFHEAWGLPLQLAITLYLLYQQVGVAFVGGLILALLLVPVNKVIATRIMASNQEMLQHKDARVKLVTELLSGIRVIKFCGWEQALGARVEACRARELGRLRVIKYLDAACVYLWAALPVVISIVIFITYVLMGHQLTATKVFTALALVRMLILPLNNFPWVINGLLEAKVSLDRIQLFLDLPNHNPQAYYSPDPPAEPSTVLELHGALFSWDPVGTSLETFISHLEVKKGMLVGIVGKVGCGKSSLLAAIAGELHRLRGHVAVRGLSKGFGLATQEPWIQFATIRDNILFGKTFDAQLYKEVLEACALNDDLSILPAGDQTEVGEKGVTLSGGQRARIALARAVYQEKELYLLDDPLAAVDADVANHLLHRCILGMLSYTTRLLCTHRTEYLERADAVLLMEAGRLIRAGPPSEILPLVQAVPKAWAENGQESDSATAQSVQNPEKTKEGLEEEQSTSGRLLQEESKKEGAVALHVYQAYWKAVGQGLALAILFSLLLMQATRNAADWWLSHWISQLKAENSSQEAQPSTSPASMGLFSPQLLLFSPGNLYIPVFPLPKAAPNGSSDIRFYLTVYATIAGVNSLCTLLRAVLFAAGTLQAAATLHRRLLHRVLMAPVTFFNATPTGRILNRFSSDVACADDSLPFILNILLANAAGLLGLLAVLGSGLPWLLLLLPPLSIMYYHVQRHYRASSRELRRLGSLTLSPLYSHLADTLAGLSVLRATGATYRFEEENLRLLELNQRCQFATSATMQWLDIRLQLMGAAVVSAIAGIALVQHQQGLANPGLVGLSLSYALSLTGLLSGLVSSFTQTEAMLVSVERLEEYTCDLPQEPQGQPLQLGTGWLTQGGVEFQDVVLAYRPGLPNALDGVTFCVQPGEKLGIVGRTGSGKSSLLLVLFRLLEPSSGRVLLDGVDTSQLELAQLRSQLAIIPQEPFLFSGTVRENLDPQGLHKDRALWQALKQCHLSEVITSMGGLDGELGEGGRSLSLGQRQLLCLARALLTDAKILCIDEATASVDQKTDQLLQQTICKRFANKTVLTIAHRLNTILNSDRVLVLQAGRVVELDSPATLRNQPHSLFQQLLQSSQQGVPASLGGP
Summary of the method: (§2)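 Membranes holding ABCC10 (5−10 μg protein) were preincubated for 5 min at 37 °C with test agent in 2× assay buffer (Tris-HCl pH 7.5, KCl, sodium azide, EGTA, ouabain, DTT) plus MgCl2. The reaction was started with 5 mM ATP and run 20 min at 37 °C, then stopped with 5% SDS. Released Pi was read colorimetrically (Lanzetta), and ABCC10 activity was taken as the BeFx-sensitive fraction.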

[3] = biological target: T1, ATP-binding cassette sub-family C member 10 (Homo sapiens); test: Inhibition of ABCC10 (unknown origin) assessed as reduction in BeFx-sensitive ATPase activity incubated over 20 mins by inorganic phosphate release assay; summary of the method: as §2
[4] = biological target: ATP-dependent translocase ABCB1 (Homo sapiens, UniProt P08183); test: Inhibition of P-gp (unknown origin) assessed as reduction in ATPase activity at 2.08 to 50 uM incubated over 20 mins by inorganic phosphate release assay; summary of the method: as §1
[5] = biological target: T1, ATP-binding cassette sub-family C member 10 (Homo sapiens); test: Inhibition of ABCC10 (unknown origin) assessed as reduction in BeFx-sensitive ATPase activity at 12.5 uM incubated over 20 mins by inorganic phosphate release assay; summary of the method: as §2
[6] = biological target: T1, ATP-binding cassette sub-family C member 10 (Homo sapiens); test: Inhibition of ABCC10 (unknown origin) expressed in HEK293 cells assessed as reversal of paclitaxel resistance at 12.5 uM after 72 hrs by MTS/PMS assay; format: cell-based
Summary of the method: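 Cells used were HEK293-pcDNA3 vector control and the ABCC10 (MRP7) transfectants C17 and C18, seeded in triplicate at 5000 cells/well in DMEM with 10% FBS. Next day, paclitaxel was added at various concentrations, with or without modulator at 12.5 μM. Survival was read after 72 h of drug exposure by MTS/PMS colorimetric assay.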

[7] = biological target: T1, ATP-binding cassette sub-family C member 10 (Homo sapiens); test: Inhibition of ABCC10 (unknown origin) assessed as reduction in BeFx-sensitive ATPase activity at 50 uM incubated over 20 mins by inorganic phosphate release assay; summary of the method: as §2

Chain of ATP-dependent translocase ABCB1 (P08183 whole entry): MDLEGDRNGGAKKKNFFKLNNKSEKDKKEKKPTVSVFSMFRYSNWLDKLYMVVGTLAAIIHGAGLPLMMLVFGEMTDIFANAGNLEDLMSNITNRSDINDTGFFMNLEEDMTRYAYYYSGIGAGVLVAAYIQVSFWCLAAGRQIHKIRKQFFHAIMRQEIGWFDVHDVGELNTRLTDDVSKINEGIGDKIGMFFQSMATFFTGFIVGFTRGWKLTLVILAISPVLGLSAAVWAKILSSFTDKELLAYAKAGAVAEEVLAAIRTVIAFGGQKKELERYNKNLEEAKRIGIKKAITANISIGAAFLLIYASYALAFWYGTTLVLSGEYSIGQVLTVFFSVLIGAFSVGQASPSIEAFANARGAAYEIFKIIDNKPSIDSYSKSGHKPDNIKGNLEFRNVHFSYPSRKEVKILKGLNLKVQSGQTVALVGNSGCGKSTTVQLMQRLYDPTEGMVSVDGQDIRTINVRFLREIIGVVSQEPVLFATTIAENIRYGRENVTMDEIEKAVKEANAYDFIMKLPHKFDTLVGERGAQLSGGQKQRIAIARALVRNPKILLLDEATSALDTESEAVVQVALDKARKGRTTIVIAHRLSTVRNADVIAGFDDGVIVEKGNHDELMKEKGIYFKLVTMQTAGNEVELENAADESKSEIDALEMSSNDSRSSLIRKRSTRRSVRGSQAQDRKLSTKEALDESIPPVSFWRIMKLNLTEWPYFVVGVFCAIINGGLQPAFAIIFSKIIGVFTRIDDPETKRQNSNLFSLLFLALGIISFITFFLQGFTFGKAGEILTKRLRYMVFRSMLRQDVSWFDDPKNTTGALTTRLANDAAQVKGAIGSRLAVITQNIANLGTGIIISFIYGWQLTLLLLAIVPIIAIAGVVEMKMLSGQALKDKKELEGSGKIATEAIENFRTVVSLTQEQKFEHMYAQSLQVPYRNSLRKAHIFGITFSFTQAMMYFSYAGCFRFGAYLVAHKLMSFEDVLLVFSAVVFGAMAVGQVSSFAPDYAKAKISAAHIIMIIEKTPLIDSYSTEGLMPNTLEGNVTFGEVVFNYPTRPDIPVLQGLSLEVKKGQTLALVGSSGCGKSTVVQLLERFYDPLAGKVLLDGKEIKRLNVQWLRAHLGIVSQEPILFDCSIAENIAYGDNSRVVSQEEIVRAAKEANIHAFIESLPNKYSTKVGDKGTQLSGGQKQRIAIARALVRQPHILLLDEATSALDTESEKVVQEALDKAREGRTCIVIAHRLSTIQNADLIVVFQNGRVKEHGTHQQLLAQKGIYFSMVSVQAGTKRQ
Chain of P-gp (ABCB1) ATPase activity (P08183 whole entry): as above

COC(=O)C1=C2Nc3ccccc3[C@@]23CCN2C[C@H]([C@@H](C)O)[C@@H]1C[C@H]23
inhibition at 20 min [1]: 35%
inhibition [2]: inactive

COc1ccc2cc1Oc1ccc(cc1)C[C@H]1c3c(cc4c(c3Oc3cc5c(cc3OC)CCN(C)[C@@H]5C2)OCO4)CCN1C
inhibition [3]: 20%

CCOC(=O)O[C@H](C)[C@H]1CN2CC[C@]34C(=C(C(=O)OC)[C@H]1C[C@H]23)Nc1ccccc14 [ALSTOLUCINE A]
inhibition (INH) [4]: Not Active
inhibition [2]: inactive

COC(=O)C1=C2Nc3ccccc3[C@@]23CCN2C[C@@H](C(C)=O)[C@@H]1C[C@H]23 [ALSTOLUCINE B]
inhibition (INH) [4]: Not Active
inhibition [5]: 40%
inhibition [6]: 50%

COC(=O)C1=C2Nc3ccccc3[C@@]23CCN2C[C@H](C(C)=O)[C@@H]1C[C@H]23 [ALSTOLUCINE F]
inhibition (INH) [4]: Not Active
inhibition [7]: 40%
inhibition [6]: 50%
